What follows are compounds tested on Escherichia coli (assay: Antimicrobial activity against Escherichia coli RCMB 103001 at 5 mg/ml by agar diffusion technique). Conditions: read-out: DIZ.
Format: functional
Procedure, shortened: (§1)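 Agar well diffusion. Test compounds and reference standard drugs were diluted to 5.0, 2.5 and 1.0 mg/mL and applied to 0.6 cm wells. Inhibition zone beyond the control was scored as 0 (no inhibition), + (0.1–0.5 cm), ++ (0.6–1.0 cm) or +++ (1.0–1.5 cm).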

Row | Structure (SMILES) | zone of inhibition at 5000 µg/mL
1 | S=c1[nH]nc(-c2cccnc2)n1/N=C\c1ccccc1OCCOCCOCCOc1ccccc1/C=N\n1c(-c2cccnc2)n[nH]c1=S | 0 mm
2 | Nn1c(SCCSc2nnc(-c3cccnc3)n2N)nnc1-c1cccnc1 | 1 mm

Each compound was assayed on Candida albicans (assay: Antimicrobial activity against Candida albicans RCMB 005003 at 2.5 mg/ml by agar diffusion technique). Conditions: read-out: DIZ.
Format: functional
Procedure, shortened: as §1

Row | Structure (SMILES) | zone of inhibition at 2500 µg/mL
3 | S=c1[nH]nc(-c2cccnc2)n1/N=C\c1ccccc1OCCOCCOCCOc1ccccc1/C=N\n1c(-c2cccnc2)n[nH]c1=S | 0 mm
4 | Nn1c(SCCSc2nnc(-c3cccnc3)n2N)nnc1-c1cccnc1 | 1 mm

Each compound was assayed on Syncephalastrum racemosum (assay: Antimicrobial activity against Syncephalastrum racemosum RCMB 016001 at 5 mg/ml by agar diffusion technique). Conditions: read-out: DIZ.
Format: functional
Procedure, shortened: as §1

Row | Structure (SMILES) | zone of inhibition at 5000 µg/mL
5 | S=c1[nH]nc(-c2cccnc2)n1/N=C\c1ccccc1OCCOCCOCCOc1ccccc1/C=N\n1c(-c2cccnc2)n[nH]c1=S | 0 mm
6 | Nn1c(SCCSc2nnc(-c3cccnc3)n2N)nnc1-c1cccnc1 | 0 mm

The compounds below were run on Penicillium italicum (assay: Antimicrobial activity against Penicillium italicum RCMB 001018 at 1 mg/ml by agar diffusion technique). Conditions: read-out: DIZ.
Format: functional
Procedure, shortened: as §1

Row | Structure (SMILES) | zone of inhibition at 1000 µg/mL
7 | S=c1[nH]nc(-c2cccnc2)n1/N=C\c1ccccc1OCCOCCOCCOc1ccccc1/C=N\n1c(-c2cccnc2)n[nH]c1=S | 1 mm
8 | Nn1c(SCCSc2nnc(-c3cccnc3)n2N)nnc1-c1cccnc1 | 0 mm

What follows are compounds tested on Escherichia coli (assay: Antimicrobial activity against Escherichia coli RCMB 103001 at 1 mg/ml by agar diffusion technique). Conditions: read-out: DIZ.
Format: functional
Procedure, shortened: as §1

Row | Structure (SMILES) | zone of inhibition at 1000 µg/mL
9 | S=c1[nH]nc(-c2cccnc2)n1/N=C\c1ccccc1OCCOCCOCCOc1ccccc1/C=N\n1c(-c2cccnc2)n[nH]c1=S | 0 mm
10 | Nn1c(SCCSc2nnc(-c3cccnc3)n2N)nnc1-c1cccnc1 | 0 mm

Each compound was assayed on Pseudomonas aeruginosa (assay: Antimicrobial activity against Pseudomonas aeruginosa RCMB 102002 at 5 mg/ml by agar diffusion technique). Conditions: read-out: DIZ.
Format: functional
Procedure, shortened: as §1

Row | Structure (SMILES) | zone of inhibition at 5000 µg/mL
11 | S=c1[nH]nc(-c2cccnc2)n1/N=C\c1ccccc1OCCOCCOCCOc1ccccc1/C=N\n1c(-c2cccnc2)n[nH]c1=S | 0 mm
12 | Nn1c(SCCSc2nnc(-c3cccnc3)n2N)nnc1-c1cccnc1 | 0 mm

Each compound was assayed on Syncephalastrum racemosum (assay: Antimicrobial activity against Syncephalastrum racemosum RCMB 016001 at 1 mg/ml by agar diffusion technique). Conditions: read-out: DIZ.
Format: functional
Procedure, shortened: as §1

Row | Structure (SMILES) | zone of inhibition at 1000 µg/mL
13 | S=c1[nH]nc(-c2cccnc2)n1/N=C\c1ccccc1OCCOCCOCCOc1ccccc1/C=N\n1c(-c2cccnc2)n[nH]c1=S | 0 mm
14 | Nn1c(SCCSc2nnc(-c3cccnc3)n2N)nnc1-c1cccnc1 | 0 mm

Each compound was assayed on Staphylococcus aureus (assay: Antimicrobial activity against Staphylococcus aureus RCMB 106001 at 1 mg/ml by agar diffusion technique). Conditions: read-out: DIZ.
Format: functional
Procedure, shortened: as §1

Row | Structure (SMILES) | zone of inhibition at 1000 µg/mL
15 | S=c1[nH]nc(-c2cccnc2)n1/N=C\c1ccccc1OCCOCCOCCOc1ccccc1/C=N\n1c(-c2cccnc2)n[nH]c1=S | 0 mm
16 | Nn1c(SCCSc2nnc(-c3cccnc3)n2N)nnc1-c1cccnc1 | 0 mm

What follows are compounds tested on Aspergillus fumigatus (assay: Antimicrobial activity against Aspergillus fumigatus RCMB 002008 at 5 mg/ml by agar diffusion technique). Conditions: read-out: DIZ.
Format: functional
Procedure, shortened: as §1

Row | Structure (SMILES) | zone of inhibition at 5000 µg/mL
17 | S=c1[nH]nc(-c2cccnc2)n1/N=C\c1ccccc1OCCOCCOCCOc1ccccc1/C=N\n1c(-c2cccnc2)n[nH]c1=S | 0 mm
18 | Nn1c(SCCSc2nnc(-c3cccnc3)n2N)nnc1-c1cccnc1 | 0 mm

Each compound was assayed on Staphylococcus aureus (assay: Antimicrobial activity against Staphylococcus aureus RCMB 106001 at 2.5 mg/ml by agar diffusion technique). Conditions: read-out: DIZ.
Format: functional
Procedure, shortened: as §1

Row | Structure (SMILES) | zone of inhibition at 2500 µg/mL
19 | S=c1[nH]nc(-c2cccnc2)n1/N=C\c1ccccc1OCCOCCOCCOc1ccccc1/C=N\n1c(-c2cccnc2)n[nH]c1=S | 0 mm
20 | Nn1c(SCCSc2nnc(-c3cccnc3)n2N)nnc1-c1cccnc1 | 0 mm

The compounds below were run on Syncephalastrum racemosum (assay: Antimicrobial activity against Syncephalastrum racemosum RCMB 016001 at 2.5 mg/ml by agar diffusion technique). Conditions: read-out: DIZ.
Format: functional
Procedure, shortened: as §1

Row | Structure (SMILES) | zone of inhibition at 2500 µg/mL
21 | S=c1[nH]nc(-c2cccnc2)n1/N=C\c1ccccc1OCCOCCOCCOc1ccccc1/C=N\n1c(-c2cccnc2)n[nH]c1=S | 0 mm
22 | Nn1c(SCCSc2nnc(-c3cccnc3)n2N)nnc1-c1cccnc1 | 0 mm

The compounds below were run on Aspergillus fumigatus (assay: Antimicrobial activity against Aspergillus fumigatus RCMB 002008 at 2.5 mg/ml by agar diffusion technique). Conditions: read-out: DIZ.
Format: functional
Procedure, shortened: as §1

Row | Structure (SMILES) | zone of inhibition at 2500 µg/mL
23 | S=c1[nH]nc(-c2cccnc2)n1/N=C\c1ccccc1OCCOCCOCCOc1ccccc1/C=N\n1c(-c2cccnc2)n[nH]c1=S | 0 mm
24 | Nn1c(SCCSc2nnc(-c3cccnc3)n2N)nnc1-c1cccnc1 | 0 mm

What follows are compounds tested on Pseudomonas aeruginosa (assay: Antimicrobial activity against Pseudomonas aeruginosa RCMB 102002 at 1 mg/ml by agar diffusion technique). Conditions: read-out: DIZ.
Format: functional
Procedure, shortened: as §1

Row | Structure (SMILES) | zone of inhibition at 1000 µg/mL
25 | S=c1[nH]nc(-c2cccnc2)n1/N=C\c1ccccc1OCCOCCOCCOc1ccccc1/C=N\n1c(-c2cccnc2)n[nH]c1=S | 0 mm
26 | Nn1c(SCCSc2nnc(-c3cccnc3)n2N)nnc1-c1cccnc1 | 0 mm

The compounds below were run on Pseudomonas aeruginosa (assay: Antimicrobial activity against Pseudomonas aeruginosa RCMB 102002 at 2.5 mg/ml by agar diffusion technique). Conditions: read-out: DIZ.
Format: functional
Procedure, shortened: as §1

Row | Structure (SMILES) | zone of inhibition at 2500 µg/mL
27 | S=c1[nH]nc(-c2cccnc2)n1/N=C\c1ccccc1OCCOCCOCCOc1ccccc1/C=N\n1c(-c2cccnc2)n[nH]c1=S | 0 mm
28 | Nn1c(SCCSc2nnc(-c3cccnc3)n2N)nnc1-c1cccnc1 | 0 mm

Each compound was assayed on Bacillus subtilis (assay: Antimicrobial activity against Bacillus subtilis RCMB 101001 at 1 mg/ml by agar diffusion technique). Conditions: read-out: DIZ.
Format: functional
Procedure, shortened: as §1

Row | Structure (SMILES) | zone of inhibition at 1000 µg/mL
29 | S=c1[nH]nc(-c2cccnc2)n1/N=C\c1ccccc1OCCOCCOCCOc1ccccc1/C=N\n1c(-c2cccnc2)n[nH]c1=S | 0 mm
30 | Nn1c(SCCSc2nnc(-c3cccnc3)n2N)nnc1-c1cccnc1 | 0 mm

These compounds were tested on Escherichia coli (assay: Antimicrobial activity against Escherichia coli RCMB 103001 at 2.5 mg/ml by agar diffusion technique). Conditions: read-out: DIZ.
Format: functional
Procedure, shortened: as §1

Row | Structure (SMILES) | zone of inhibition at 2500 µg/mL
31 | S=c1[nH]nc(-c2cccnc2)n1/N=C\c1ccccc1OCCOCCOCCOc1ccccc1/C=N\n1c(-c2cccnc2)n[nH]c1=S | 0 mm
32 | Nn1c(SCCSc2nnc(-c3cccnc3)n2N)nnc1-c1cccnc1 | 0 mm

The compounds below were run on Staphylococcus aureus (assay: Antimicrobial activity against Staphylococcus aureus RCMB 106001 at 5 mg/ml by agar diffusion technique). Conditions: read-out: DIZ.
Format: functional
Procedure, shortened: as §1

Row | Structure (SMILES) | zone of inhibition at 5000 µg/mL
33 | S=c1[nH]nc(-c2cccnc2)n1/N=C\c1ccccc1OCCOCCOCCOc1ccccc1/C=N\n1c(-c2cccnc2)n[nH]c1=S | 1 mm
34 | Nn1c(SCCSc2nnc(-c3cccnc3)n2N)nnc1-c1cccnc1 | 1 mm

These compounds were tested on Bacillus subtilis (assay: Antimicrobial activity against Bacillus subtilis RCMB 101001 at 5 mg/ml by agar diffusion technique). Conditions: read-out: DIZ.
Format: functional
Procedure, shortened: as §1

Row | Structure (SMILES) | zone of inhibition at 5000 µg/mL
35 | S=c1[nH]nc(-c2cccnc2)n1/N=C\c1ccccc1OCCOCCOCCOc1ccccc1/C=N\n1c(-c2cccnc2)n[nH]c1=S | 0 mm
36 | Nn1c(SCCSc2nnc(-c3cccnc3)n2N)nnc1-c1cccnc1 | 0 mm

Each compound was assayed on Candida albicans (assay: Antimicrobial activity against Candida albicans RCMB 005003 at 1 mg/ml by agar diffusion technique). Conditions: read-out: DIZ.
Format: functional
Procedure, shortened: as §1

Row | Structure (SMILES) | zone of inhibition at 1000 µg/mL
37 | S=c1[nH]nc(-c2cccnc2)n1/N=C\c1ccccc1OCCOCCOCCOc1ccccc1/C=N\n1c(-c2cccnc2)n[nH]c1=S | 0 mm
38 | Nn1c(SCCSc2nnc(-c3cccnc3)n2N)nnc1-c1cccnc1 | 1 mm

These compounds were tested on Candida albicans (assay: Antimicrobial activity against Candida albicans RCMB 005003 at 5 mg/ml by agar diffusion technique). Conditions: read-out: DIZ.
Format: functional
Procedure, shortened: as §1

Row | Structure (SMILES) | zone of inhibition at 5000 µg/mL
39 | S=c1[nH]nc(-c2cccnc2)n1/N=C\c1ccccc1OCCOCCOCCOc1ccccc1/C=N\n1c(-c2cccnc2)n[nH]c1=S | 1 mm
40 | Nn1c(SCCSc2nnc(-c3cccnc3)n2N)nnc1-c1cccnc1 | 1 mm

The compounds below were run on Penicillium italicum (assay: Antimicrobial activity against Penicillium italicum RCMB 001018 at 2.5 mg/ml by agar diffusion technique). Conditions: read-out: DIZ.
Format: functional
Procedure, shortened: as §1

Row | Structure (SMILES) | zone of inhibition at 2500 µg/mL
41 | S=c1[nH]nc(-c2cccnc2)n1/N=C\c1ccccc1OCCOCCOCCOc1ccccc1/C=N\n1c(-c2cccnc2)n[nH]c1=S | 1 mm
42 | Nn1c(SCCSc2nnc(-c3cccnc3)n2N)nnc1-c1cccnc1 | 1 mm

Each compound was assayed on Penicillium italicum (assay: Antimicrobial activity against Penicillium italicum RCMB 001018 at 5 mg/ml by agar diffusion technique). Conditions: read-out: DIZ.
Format: functional
Procedure, shortened: as §1

Row | Structure (SMILES) | zone of inhibition at 5000 µg/mL
43 | S=c1[nH]nc(-c2cccnc2)n1/N=C\c1ccccc1OCCOCCOCCOc1ccccc1/C=N\n1c(-c2cccnc2)n[nH]c1=S | 6 mm
44 | Nn1c(SCCSc2nnc(-c3cccnc3)n2N)nnc1-c1cccnc1 | 1 mm

What follows are compounds tested on Aspergillus fumigatus (assay: Antimicrobial activity against Aspergillus fumigatus RCMB 002008 at 1 mg/ml by agar diffusion technique). Conditions: read-out: DIZ.
Format: functional
Procedure, shortened: as §1

Row | Structure (SMILES) | zone of inhibition at 1000 µg/mL
45 | S=c1[nH]nc(-c2cccnc2)n1/N=C\c1ccccc1OCCOCCOCCOc1ccccc1/C=N\n1c(-c2cccnc2)n[nH]c1=S | 0 mm
46 | Nn1c(SCCSc2nnc(-c3cccnc3)n2N)nnc1-c1cccnc1 | 0 mm

What follows are compounds tested on Bacillus subtilis (assay: Antimicrobial activity against Bacillus subtilis RCMB 101001 at 2.5 mg/ml by agar diffusion technique). Conditions: read-out: DIZ.
Format: functional
Procedure, shortened: as §1

Row | Structure (SMILES) | zone of inhibition at 2500 µg/mL
47 | S=c1[nH]nc(-c2cccnc2)n1/N=C\c1ccccc1OCCOCCOCCOc1ccccc1/C=N\n1c(-c2cccnc2)n[nH]c1=S | 0 mm
48 | Nn1c(SCCSc2nnc(-c3cccnc3)n2N)nnc1-c1cccnc1 | 0 mm

Source: ChEMBL document CHEMBL1629465, “Efficient synthesis of novel 1,2,4-triazole fused acyclic and 21-28 membered macrocyclic and/or lariat macrocyclic oxaazathia crown compounds with potential antimicrobial activity” (2010)
